According to ChEMBL document CHEMBL3272265, “Interferon inducing activities of derivatives of 1,3-dimethyl-4-(3-dimethylaminopropylamino)-1H-pyrazolo(3,4-b)quinoline and related compounds” (J Med Chem, 1976):
Active and inactive are the calls of the source. The rule behind the calls is not given here.

How the values were obtained:
Mus musculus [1] = test: Induction of interferon level >= 32 units/mL in ip dosed CD-1 mouse serum after 18 to 20 hrs by vesicular stomatitis virus plaque reduction assay; type: functional; settings: CD-1, Serum, read-out: MED
Method in brief: (§1)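 Female CD-1 mice (15 g; at least three per dose) received compound dissolved or suspended in sterile distilled water, orally or ip. They were bled 18–20 hr later and sera pooled. Interferon was titrated by plaque reduction in mouse L cells challenged with vesicular stomatitis virus, with an NIAID reference mouse interferon standard. MED was the lowest dose giving ≥32 units/ml. Top doses were 400 mg/kg po and 300 mg/kg ip.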

Mus musculus [2] = test: Induction of interferon level >= 32 units/mL in po dosed CD-1 mouse serum after 18 to 20 hrs by vesicular stomatitis virus plaque reduction assay; type: functional; settings: CD-1, Serum, read-out: MED; method in brief: as §1
Mus musculus [3] = test: Acute toxicity in CD-1 mouse at 1600 mg/kg, po; type: organism-based; set-up: dose 1600 mg/kg, route oral; settings: in vivo
Mus musculus [4] = test: Acute toxicity in CD-1 mouse at 250 mg/kg, ip; type: organism-based; set-up: dose 250 mg/kg, route intraperitoneal; settings: in vivo
Mus musculus [5] = test: Induction of interferon level in CD-1 mouse serum at 200 mg/kg, po after 18 to 20 hrs by vesicular stomatitis virus plaque reduction assay; type: functional, organism-based; set-up: dose 200 mg/kg
Method in brief: (§2)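 Dosing was oral or ip in 15-g female CD-1 mice, at least three per dose level, with compound in sterile distilled water as a solution or suspension. Pooled sera were collected 18–20 hr after dosing. Interferon units/ml were quantified by a plaque reduction assay on mouse L cells with vesicular stomatitis virus challenge, run against an NIAID reference mouse interferon standard.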

Mus musculus [6] = test: Toxicity in CD-1 mouse at 400 mg/kg, po; type: organism-based; set-up: dose 400 mg/kg, route oral; settings: in vivo
Mus musculus [7] = test: Induction of interferon level in CD-1 mouse serum at 50 mg/kg, ip after 18 to 20 hrs by vesicular stomatitis virus plaque reduction assay; type: functional, organism-based; set-up: dose 50 mg/kg; method in brief: as §2
Mus musculus [8] = test: Toxicity in CD-1 mouse at 300 mg/kg, ip; type: organism-based; set-up: dose 300 mg/kg, route intraperitoneal; settings: in vivo
Mus musculus [9] = test: Induction of interferon level in CD-1 mouse serum at 17 mg/kg, ip after 18 to 20 hrs by vesicular stomatitis virus plaque reduction assay; type: functional, organism-based; set-up: dose 17 mg/kg; method in brief: as §2
Mus musculus [10] = test: Induction of interferon level in CD-1 mouse serum at 100 mg/kg, po after 18 to 20 hrs by vesicular stomatitis virus plaque reduction assay; type: functional, organism-based; set-up: dose 100 mg/kg; method in brief: as §2
Mus musculus [11] = test: Induction of interferon level in CD-1 mouse serum at 400 mg/kg, po after 18 to 20 hrs by vesicular stomatitis virus plaque reduction assay; type: functional, organism-based; set-up: dose 400 mg/kg; method in brief: as §2
Mus musculus [12] = organism: Mus musculus; test: Acute toxicity in CD-1 mouse; type: organism-based; settings: in vivo
Mus musculus [13] = test: Induction of interferon level in CD-1 mouse serum at 9 mg/kg, ip after 18 to 20 hrs by vesicular stomatitis virus plaque reduction assay; type: functional, organism-based; set-up: dose 9 mg/kg; method in brief: as §2

SMILES: Cc1nn(C)c2nc3ccccc3c(NCCCN(C)C)c12.Cl
- minimal effective dose (Mus musculus [1]): 100 mg/kg
- minimal effective dose (Mus musculus [2]): 200 mg/kg
- Activity (Mus musculus [3]): Toxic
- Activity (Mus musculus [4]): Toxic

SMILES: COc1cc2nc3c(c(C)nn3C)c(NCCCN(C)C)c2c(OC)c1OC.Cl
- Activity (Mus musculus [5]): inactive
- Activity (Mus musculus [6]): Toxic

SMILES: Cc1nn(C)c2nc3ccccc3c(SCCCN(C)C)c12.Cl
- Activity (Mus musculus [7]): inactive
- Activity (Mus musculus [5]): inactive
- Activity (Mus musculus [8]): Toxic

SMILES: Cc1nn(CCCN(C)C)c2nc3ccccc3c(Cl)c12.Cl
- Activity (Mus musculus [9]): inactive
- Activity (Mus musculus [8]): Toxic

SMILES: COc1ccc(Cl)c2c(NCCCN(C)C)c3c(C)nn(C)c3nc12.Cl
- Activity (Mus musculus [10]): inactive
- Activity (Mus musculus [6]): Toxic

SMILES: Cc1ccc2c(NCCCN(C)C)c3c(C)nn(C)c3nc2c1.Cl
- minimal effective dose (Mus musculus [1]): 50 mg/kg
- minimal effective dose (Mus musculus [2]): 50 mg/kg
- Activity (Mus musculus [11]): inactive
- Activity (Mus musculus [12]): Toxic

SMILES: Cc1nn(C)c2nc3ccccc3c(NC3CC3)c12.Cl
- Activity (Mus musculus [10]): inactive
- Activity (Mus musculus [8]): Toxic

SMILES: Cc1nn(C)c2nc3ccccc3c(NCCc3ccncc3)c12.Cl
- Activity (Mus musculus [9]): inactive
- Activity (Mus musculus [13]): inactive
- Activity (Mus musculus [8]): Toxic

SMILES: CCOC(=O)c1cnc2c(c(C)nn2C)c1NCCCN(C)C
- Activity (Mus musculus [10]): inactive

SMILES: Cc1nn(CCNCCCN(C)C)c2nc3ccccc3c(NCCCN(C)C)c12.Cl
- Activity (Mus musculus [13]): inactive
- Activity (Mus musculus [8]): Toxic

SMILES: Cc1nn(C)c2nc3ccccc3c(N3CCC(CCN(C)C)CC3)c12.Cl
- Activity (Mus musculus [7]): inactive
- Activity (Mus musculus [8]): Toxic

SMILES: Cc1nn(C)c2nc3ccccc3c(NCCCNC34CC5CC(CC(C5)C3)C4)c12.Cl
- Activity (Mus musculus [10]): inactive
- Activity (Mus musculus [8]): Toxic
